Reference: ChEMBL document CHEMBL1137675, “Convenient one-pot synthesis of novel 2-substituted benzimidazoles, tetrahydrobenzimidazoles and imidazoles and evaluation of their in vitro antibacterial and antifungal activities” (2009)
In brackets after ≈: the same amount, converted by molar mass.

Legend:
[1] = system: Salmonella typhimurium; experiment: Antibacterial activity against Salmonella Typhimurium MTCC 98 at 37 degC after 24 hrs by filter paper disk method; type: functional, Salmonella enterica subsp. enterica serovar Typhimurium; conditions: for MIC: Salmonella enterica, MTCC 98, 24 h
Outline: (§1)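 Compounds were taken from a 1 mg/ml DMSO stock and serially diluted two-fold over a 300 to 18.75 range, then loaded onto sterile 8 mm paper discs. Bacteria were grown overnight in nutrient broth at 37 °C, pelleted, and resuspended in sterile NSS to 10⁵ cfu/ml. About 0.1 ml was spread on NA plates. Plates were incubated 24 h at 37 °C with a solvent control disc, and inhibition zone diameter was read in mm.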

[2] = system: Bacillus subtilis; experiment: Antibacterial activity against Bacillus subtilis ATCC 6051 at 37 degC after 24 hrs by filter paper disk method; type: functional; conditions: for MIC: Bacillus subtilis, ATCC 6051, 24 h; outline: as §1
[3] = system: Staphylococcus aureus; experiment: Antibacterial activity against Staphylococcus aureus MSSA 22 at 37 degC after 24 hrs by filter paper disk method; type: functional; conditions: for MIC: Staphylococcus aureus, MSSA 22, 24 h; outline: as §1
[4] = system: Escherichia coli; experiment: Antibacterial activity against Escherichia coli K-12 at 37 degC after 24 hrs by filter paper disk method; type: functional; conditions: for MIC: Escherichia coli, K-12, 24 h; outline: as §1
[5] = system: Candida albicans; experiment: Antifungal activity against Candida albicans IOA-109 at 37 degC after 18 to 48 hrs; type: functional; conditions: for MIC: Candida albicans, IOA-109
[6] = system: Aspergillus niger; experiment: Antifungal activity against Aspergillus niger at 28 degC after 72 hrs; type: functional; conditions: for MIC: Aspergillus niger, 72 h
Outline: (§2)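 Filamentous fungi were kept on SDA at 28 °C. Spores from 7-day cultures were suspended in sterile normal saline to about 10⁵ cfu/ml, and about 0.1 ml was spread on SDA plates. Compounds were serially diluted two-fold in DMSO and impregnated on 8 mm discs, with a solvent control disc on each plate. Plates were held at 28 °C for 72 h or more, and inhibition zone diameter was read in mm.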

[7] = system: Trichoderma viride; experiment: Antifungal activity against Trichoderma viride at 28 degC after 72 hrs; type: functional; conditions: for MIC: Trichoderma viride, 72 h; outline: as §2
[8] = system: Penicillium sp.; experiment: Antifungal activity against Penicillium sp. at 28 degC after 72 hrs; type: functional; conditions: for MIC: Penicillium sp., 72 h; outline: as §2
[9] = system: Helminthosporium; experiment: Antifungal activity against Helminthosporium oryzae 2537 ICAR at 28 degC after 72 hrs; type: functional; conditions: for MIC: Helminthosporium, 72 h; outline: as §2

| SMILES | MIC [1] [µg/mL] | MIC [2] [µg/mL] | MIC [3] [µg/mL] | MIC [4] [µg/mL] | MIC [5] [µg/mL] | MIC [6] [µg/mL] | MIC [7] [µg/mL] | MIC [8] [µg/mL] | MIC [9] [µg/mL] | diameter of the inhibition zone (DIZ) [1] [mm] | diameter of the inhibition zone (DIZ) [2] [mm] | diameter of the inhibition zone (DIZ) [3] [mm] | diameter of the inhibition zone (DIZ) [4] [mm] | diameter of the inhibition zone (DIZ) [5] [mm] | diameter of the inhibition zone (DIZ) [6] [mm] | diameter of the inhibition zone (DIZ) [7] [mm] | diameter of the inhibition zone (DIZ) [8] [mm] | diameter of the inhibition zone (DIZ) [9] [mm] |
| --- | --- | --- | --- | --- | --- | --- | --- | --- | --- | --- | --- | --- | --- | --- | --- | --- | --- | --- |
| CCCCC/C=C\CC[C@H](O)CCCCCCCc1nc2c([nH]1)CCCC2 | 75 (≈ 200 µM) | 75 (≈ 200 µM) | 75 (≈ 200 µM) | 150 (≈ 400 µM) | 75 (≈ 200 µM) | 37.5 (≈ 100 µM) | 37.5 (≈ 100 µM) | 75 (≈ 200 µM) | 150 (≈ 400 µM) | 13 | 23 | 16 | 16 | 19 | 12 | 8 | 17 | 11 |
| CCCCCCCC/C=C/CCCCCCCc1nc2cc([N+](=O)[O-])ccc2[nH]1 | 37.5 (≈ 93.8 µM) | 37.5 (≈ 93.8 µM) | 37.5 (≈ 93.8 µM) | 75 (≈ 188 µM) | 37.5 (≈ 93.8 µM) | 37.5 (≈ 93.8 µM) | 37.5 (≈ 93.8 µM) | 37.5 (≈ 93.8 µM) | 75 (≈ 188 µM) | 11 | 20 | 21 | 20 | 19 | 15 | 8 | 18 | 12 |
| C=CCCCCCCCCc1nc2cc(Cl)ccc2[nH]1 | 37.5 (≈ 129 µM) | 75 (≈ 258 µM) | 37.5 (≈ 129 µM) | 75 (≈ 258 µM) | 37.5 (≈ 129 µM) | 37.5 (≈ 129 µM) | 37.5 (≈ 129 µM) | 37.5 (≈ 129 µM) | 75 (≈ 258 µM) | 14 | 19 | 22 | 20 | 18 | 15 | 10 | 19 | 15 |
| CCCCCC[C@@H](O)C/C=C\CCCCCCCc1ncc[nH]1 | 75 (≈ 234 µM) | 37.5 (≈ 117 µM) | 150 (≈ 468 µM) | 150 (≈ 468 µM) | 75 (≈ 234 µM) | 150 (≈ 468 µM) | 75 (≈ 234 µM) | 150 (≈ 468 µM) | 150 (≈ 468 µM) | 12 | 18 | 15 | 12 | 18 | 13 | 6 | 18 | 13 |
| C=CCCCCCCCCc1nc2cc([N+](=O)[O-])ccc2[nH]1 | 37.5 (≈ 124 µM) | 37.5 (≈ 124 µM) | 150 (≈ 498 µM) | 75 (≈ 249 µM) | 37.5 (≈ 124 µM) | 37.5 (≈ 124 µM) | 37.5 (≈ 124 µM) | 37.5 (≈ 124 µM) | 75 (≈ 249 µM) | 12 | 19 | 22 | 20 | 18 | 15 | 8 | 18 | 10 |
| CCCCC/C=C\CC[C@H](O)CCCCCCCc1nc2ccccc2[nH]1 | 75 (≈ 202 µM) | 75 (≈ 202 µM) | 150 (≈ 405 µM) | 150 (≈ 405 µM) | 75 (≈ 202 µM) | 150 (≈ 405 µM) | 75 (≈ 202 µM) | 75 (≈ 202 µM) | 150 (≈ 405 µM) | 12 | 19 | 19 | 17 | 18 | 14 | 8 | 17 | 11 |

The next lines start with results.

| MIC [1] [µg/mL] | MIC [2] [µg/mL] | MIC [3] [µg/mL] | MIC [4] [µg/mL] | MIC [5] [µg/mL] | MIC [6] [µg/mL] | MIC [7] [µg/mL] | MIC [8] [µg/mL] | MIC [9] [µg/mL] | SMILES | diameter of the inhibition zone (DIZ) [1] [mm] | diameter of the inhibition zone (DIZ) [2] [mm] | diameter of the inhibition zone (DIZ) [3] [mm] | diameter of the inhibition zone (DIZ) [4] [mm] | diameter of the inhibition zone (DIZ) [5] [mm] | diameter of the inhibition zone (DIZ) [6] [mm] | diameter of the inhibition zone (DIZ) [7] [mm] | diameter of the inhibition zone (DIZ) [8] [mm] | diameter of the inhibition zone (DIZ) [9] [mm] |
| --- | --- | --- | --- | --- | --- | --- | --- | --- | --- | --- | --- | --- | --- | --- | --- | --- | --- | --- |
| 74 (≈ 359 µM) | 37.5 (≈ 182 µM) | 150 (≈ 727 µM) | 150 (≈ 727 µM) | 75 (≈ 363 µM) | 150 (≈ 727 µM) | 75 (≈ 363 µM) | 150 (≈ 727 µM) | 150 (≈ 727 µM) | C=CCCCCCCCCc1ncc[nH]1 | 14 | 22 | 16 | 15 | 19 | 11 | 6 | 16 | 12 |
| 75 (≈ 293 µM) | 75 (≈ 293 µM) | 150 (≈ 585 µM) | 150 (≈ 585 µM) | 75 (≈ 293 µM) | 150 (≈ 585 µM) | 75 (≈ 293 µM) | 75 (≈ 293 µM) | 150 (≈ 585 µM) | C=CCCCCCCCCc1nc2ccccc2[nH]1 | 16 | 22 | 20 | 18 | 19 | 14 | 7 | 18 | 13 |
| 75 (≈ 246 µM) | 37.5 (≈ 123 µM) | 150 (≈ 493 µM) | 150 (≈ 493 µM) | 75 (≈ 246 µM) | 150 (≈ 493 µM) | 75 (≈ 246 µM) | 150 (≈ 493 µM) | 150 (≈ 493 µM) | CCCCCCCC/C=C/CCCCCCCc1ncc[nH]1 | 11 | 19 | 15 | 11 | 18 | 12 | 4 | 17 | 12 |
| 75 (≈ 212 µM) | 75 (≈ 212 µM) | 150 (≈ 423 µM) | 150 (≈ 423 µM) | 75 (≈ 212 µM) | 150 (≈ 423 µM) | 75 (≈ 212 µM) | 75 (≈ 212 µM) | 150 (≈ 423 µM) | CCCCCCCC/C=C\CCCCCCCc1nc2ccccc2[nH]1 | 14 | 21 | 18 | 16 | 19 | 16 | 6 | 18 | 12 |
| 37.5 (≈ 90.2 µM) | 37.5 (≈ 90.2 µM) | 37.5 (≈ 90.2 µM) | 37.5 (≈ 90.2 µM) | 37.5 (≈ 90.2 µM) | 37.5 (≈ 90.2 µM) | 37.5 (≈ 90.2 µM) | 37.5 (≈ 90.2 µM) | 75 (≈ 180 µM) | CCCCCC[C@@H](O)C/C=C\CCCCCCCc1nc2cc([N+](=O)[O-])ccc2[nH]1 | 12 | 21 | 19 | 16 | 19 | 16 | 9 | 19 | 15 |
| 75 (≈ 288 µM) | 75 (≈ 288 µM) | 75 (≈ 288 µM) | 37.5 (≈ 144 µM) | 75 (≈ 288 µM) | 37.5 (≈ 144 µM) | 37.5 (≈ 144 µM) | 75 (≈ 288 µM) | 150 (≈ 576 µM) | C=CCCCCCCCCc1nc2c([nH]1)CCCC2 | 11 | 18 | 18 | 17 | 18 | 12 | 7 | 18 | 11 |
| 75 (≈ 202 µM) | 75 (≈ 202 µM) | 150 (≈ 405 µM) | 150 (≈ 405 µM) | 75 (≈ 202 µM) | 150 (≈ 405 µM) | 75 (≈ 202 µM) | 75 (≈ 202 µM) | 150 (≈ 405 µM) | CCCCCC[C@@H](O)C/C=C\CCCCCCCc1nc2ccccc2[nH]1 | 12 | 21 | 19 | 17 | 19 | 16 | 8 | 19 | 13 |
